Experimental data: ChEMBL document CHEMBL1128370, “Novel NMDA antagonists: replacement of the pyridinium ring of 6,11-ethanobenzo[b]quinolizinium cations with heteroisoquinolinium cations” (J Med Chem, 1995)

Columns and labels:
Glutamate NMDA receptor = assay: Binding affinity against phencyclidine (PCP) site of N-methyl-D-aspartate glutamate receptor from rat brain, using [3H]- TCP as radioligand.
Outline: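 Male Sprague-Dawley rat whole-brain membranes, washed by repeated homogenization/centrifugation in 50 mM Tris-HCl pH 7.7, frozen at -70 °C, assayed in 5 mM Tris-HCl at 0.5 mg protein/tube. [3H]TCP about 1 nM final with varying compound concentrations, 25 min at room temperature. Nonspecific binding with 100 μM PCP. Filtration, scintillation counting, Ki calculated. At least three determinations in triplicate.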

[1] = Neuroprotection was determined against NMDA induced cell death in cultured mouse cortical neuron.; format: functional
Outline: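 Primary cortical neurons from Swiss-Webster mouse embryos at 16 days post conception, trypsinized, plated at 50 000 cells/well, cytosine arabinoside from day 5, used on day 13. Cells were washed and exposed 30 min to 500 µM NMDA with or without varying concentrations of test agent in MEM, then returned to MEM alone. MK-801 10 µM served as positive control.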

| Compound | Ki (Glutamate NMDA receptor) | IC50 [1] |
| --- | --- | --- |
| Cn1nc[n+]2c1C1c3ccccc3C2CC1(c1ccoc1)c1ccoc1 (configuration not stated) | 14 nM | – |
| c1ccc(-n2cc[n+]3c2C2c4ccccc4C3CC2(c2ccoc2)c2ccoc2)cc1 (configuration not stated) | 52 nM | – |
| c1ccc2c(c1)C1CC(c3ccoc3)(c3ccoc3)C2c2scc[n+]21 (configuration not stated) | 2.9 nM | 50 nM |
| c1ccc2c(c1)C1CC(c3ccoc3)(c3ccoc3)C2c2cccc[n+]21 (configuration not stated) | – | 45 nM |
| C1=C[N+]2=C(C1c1cccc3ccccc13)C1c3ccccc3C2CC1(c1ccoc1)c1ccoc1 (configuration not stated) | 329 nM | – |
| c1ccc(C(c2ccccc2)n2cc[n+]3c2C2c4ccccc4C3CC2(c2ccoc2)c2ccoc2)cc1 (configuration not stated) | 306 nM | – |
| CCOC1(OCC)C2c3ccccc3C([n+]3ccn(Cc4ccccc4)c32)C1(C)C (configuration not stated) | 10 nM | – |
| CCCCn1cc[n+]2c1C1c3ccccc3C2CC1(c1ccoc1)c1ccoc1 (configuration not stated) | 36 nM | – |
| c1ccc2c(c1)C1CC(c3ccoc3)(c3ccoc3)C2c2n(Cc3ccc4ccccc4c3)cc[n+]21 (configuration not stated) | 330 nM | – |
| CCOC1(OCC)C2c3ccccc3C([n+]3ccccc32)C1(C)C (configuration not stated) | – | 60 nM |
| c1ccc(CCCn2cc[n+]3c2C2c4ccccc4C3CC2(c2ccoc2)c2ccoc2)cc1 (configuration not stated) | 68 nM | – |
| CCOC1(OCC)C2c3ccccc3C([n+]3ccsc32)C1(C)C (configuration not stated) | 6.1 nM | 173 nM |
| CCOC1(OCC)C2c3ccccc3C([n+]3ccn(C)c32)C1(C)C (configuration not stated) | 8.2 nM | 53 nM |
| Cn1cc[n+]2c1C1c3ccccc3C2CC1(c1ccoc1)c1ccoc1 (configuration not stated) | 2.9 nM | 257 nM |
| CCOC1(OCC)C2c3ccccc3C([n+]3cnn(C)c32)C1(C)C (configuration not stated) | 30 nM | – |
| c1ccc(Cn2cc[n+]3c2C2c4ccccc4C3CC2(c2ccoc2)c2ccoc2)cc1 (configuration not stated) | 7.7 nM | 42 nM |
| C[C@]12N[C@H](Cc3ccccc31)c1ccccc12 [DIZOCILPINE] | – | 67 nM |
